# Test results: ChEMBL document CHEMBL3425511 (J Med Chem, 2015)
# Activity calls are given as the source filed them.
# Experiments:
# [1] = target: T1, Transient receptor potential cation channel subfamily V member 1 (Homo sapiens, UniProt Q8NER1); assay: Antagonist activity at recombinant human TRPV1 expressed in HEK293 cells assessed as inhibition of capsaicin-induced Ca2+ influx at 1 uM preincubated for 5 mins followed by capsaicin challenge relative to control; type: cell-based
# Outline: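 HEK293 cells stably expressing human TRPV1, loaded with Calcium 3 dye 35 min at 37 °C, then 25 min at room temperature. Compound added and Ca²⁺ read 5 min (FLIPR or FDSS) before capsaicin at ~EC80 (typically 0.020−0.030 μM final). Response normalised to 90 or 100 μM capsaicin (100%) and 0.6 pM (0%).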
# [2] = target: T1, Transient receptor potential cation channel subfamily V member 1; assay: Antagonist activity at recombinant human TRPV1 expressed in HEK293 cells assessed as inhibition of capsaicin-induced Ca2+ influx preincubated for 5 mins followed by capsaicin challenge; type: cell-based
# [3] = test system: Rattus norvegicus; assay: Reversal of complete freund's adjuvant-induced thermal hypersensitivity in po dosed Sprague-Dawley rat measured after 30 to 180 mins; type: functional, organism-based
# Outline: (§1)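 Male Sprague−Dawley rats (195−350 g), intraplantar CFA (100 μL, 1:1 CFA:saline) with testing 24 h later, or carrageenan-λ (200 μL, 10 mg/mL) with testing 3 h later. Radiant heat withdrawal latency, 10−15 s baseline, 20 s cutoff; rats with ≥25% latency drop kept. Oral dosing at 2.5 mL/kg. Percent reversal = (treatment − post)/(pre − post) × 100, scored blind.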
# [4] = organism: Rattus norvegicus; assay: Drug level in rat treated with (trans)-1-(2-{2-[2-(4-Trifluoromethyl-phenyl)-vinyl]-1H-benzoimidazol-5-yl}-phenyl)-ethanol; type: ADME, organism-based; conditions: in vivo
# [5] = test system: Liver microsome; assay: (§2) Metabolic stability in human liver microsomes assessed as compound remaining after 10 mins; type: ADME; conditions: microsomes, 10 min
# Outline: (§3)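 Compound incubated 10 min with liver microsomes of the stated species; amount of parent remaining reported as percent.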
# [6] = test system: Liver microsome; assay: (§4) Metabolic stability in rat liver microsomes assessed as compound remaining after 10 mins; type: ADME; conditions: microsomes, 10 min; outline: as §3
# [7] = test system: Rattus norvegicus; assay: Reversal of complete freund's adjuvant-induced thermal hypersensitivity in Sprague-Dawley rat at 30 mg/kg, po measured after 30 to 180 mins; type: functional, organism-based; parameters: dose 30 mg/kg
# [8] = as §2; type: ADME; conditions: liver microsomes, read-out: Stability; outline: as §3
# [9] = as §4; type: ADME; conditions: liver microsomes, read-out: Stability; outline: as §3
# [10] = Clearance in rat at 2 mg/kg, iv; type: ADME, organism-based; parameters: dose 2 mg/kg, route intravenous; conditions: in vivo
# Outline: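 Intravenous dosing at 2 mg/kg as a solution of the sodium salt in 20% HPβCD, n = 4 animals per group.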
# [11] = Half life in rat at 10 mg/kg, po; type: ADME, organism-based; parameters: dose 10 mg/kg, route oral; conditions: in vivo
# Outline: (§5)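 Oral dosing at 10 mg/kg as a solution of the sodium salt in 20% HPβCD, n = 4 animals per group.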
# [12] = test system: Rattus norvegicus; assay: Reversal of complete freund's adjuvant-induced thermal hypersensitivity in po dosed Sprague-Dawley rat after 60 mins; type: functional; outline: as §1
# [13] = Oral bioavailability in rat at 10 mg/kg; type: ADME, organism-based; conditions: in vivo; outline: as §5
# [14] = test system: Rattus norvegicus; assay: Reversal of complete freund's adjuvant-induced thermal hypersensitivity in po dosed Sprague-Dawley rat assessed as plasma concentration required to reach ED50 measured at 100 mins; type: functional
# Outline: (§6)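 Rats dosed orally 100 min before radiant-heat testing. For CFA, plasma taken right after behavioural testing; for carrageenan, taken from a separate group dosed identically. Blood collected on lithium heparin and centrifuged, plasma stored at −80 °C. Plasma levels matching ED50 and ED80 (EC50/EC80) computed from the dose−response data.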
# [15] = test system: Rattus norvegicus; assay: Reversal of complete freund's adjuvant-induced thermal hypersensitivity in po dosed Sprague-Dawley rat measured at 100 mins; type: functional; outline: as §1
# [16] = test system: Rattus norvegicus; assay: Reversal of complete freund's adjuvant-induced thermal hypersensitivity in po dosed Sprague-Dawley rat assessed as plasma concentration required to reach ED80 measured at 100 mins; type: functional; outline: as §6
# [17] = test system: Rattus norvegicus; assay: Reversal of complete freund's adjuvant-induced thermal hypersensitivity in po dosed Sprague-Dawley rat measured at 3 hrs; type: functional; outline: as §1
# [18] = test system: Rattus norvegicus; assay: Reversal of complete freund's adjuvant-induced thermal hypersensitivity in po dosed Sprague-Dawley rat measured at 30 mins; type: functional; outline: as §1
# [19] = test system: Rattus norvegicus; assay: Reversal of complete freund's adjuvant-induced thermal hypersensitivity in Sprague-Dawley rat at 10 mg/kg, po measured after 30 to 180 mins; type: functional, organism-based; parameters: dose 10 mg/kg
# [20] = organism: Rattus norvegicus; assay: Drug metabolism in rat assessed as formation of (trans)-1-(2-{2-[2-(4-Trifluoromethyl-phenyl)-vinyl]-1H-benzoimidazol-5-yl}-phenyl)-ethanone; type: ADME, organism-based; conditions: in vivo
# T1 sequence (Q8NER1 whole entry): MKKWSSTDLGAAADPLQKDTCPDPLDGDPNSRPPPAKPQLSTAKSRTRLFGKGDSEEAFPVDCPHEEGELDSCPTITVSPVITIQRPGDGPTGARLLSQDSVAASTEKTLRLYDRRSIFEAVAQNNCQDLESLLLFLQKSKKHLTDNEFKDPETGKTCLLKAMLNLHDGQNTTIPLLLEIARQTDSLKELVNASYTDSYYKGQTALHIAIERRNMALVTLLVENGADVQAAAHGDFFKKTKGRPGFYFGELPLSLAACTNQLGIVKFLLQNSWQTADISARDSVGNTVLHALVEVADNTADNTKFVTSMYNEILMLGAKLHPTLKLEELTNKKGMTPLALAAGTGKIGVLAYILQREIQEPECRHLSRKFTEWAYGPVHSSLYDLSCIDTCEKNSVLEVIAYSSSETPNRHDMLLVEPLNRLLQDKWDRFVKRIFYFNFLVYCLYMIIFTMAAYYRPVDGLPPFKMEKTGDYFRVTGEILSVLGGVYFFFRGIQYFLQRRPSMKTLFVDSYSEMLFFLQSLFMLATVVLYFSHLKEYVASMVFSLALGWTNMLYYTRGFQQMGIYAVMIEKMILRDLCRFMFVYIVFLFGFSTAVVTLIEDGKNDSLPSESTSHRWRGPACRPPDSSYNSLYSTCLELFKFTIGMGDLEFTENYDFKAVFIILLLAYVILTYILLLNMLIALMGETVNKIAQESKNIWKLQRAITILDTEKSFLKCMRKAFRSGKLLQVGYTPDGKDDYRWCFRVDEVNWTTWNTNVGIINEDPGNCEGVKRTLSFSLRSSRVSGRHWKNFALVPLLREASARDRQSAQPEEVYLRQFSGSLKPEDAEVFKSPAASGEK
structure (smiles),measurement,setting,value
CS(=O)(=O)Nc1ccccc1-c1ccc2[nH]c(/C=C/c3ccccc3C(F)(F)F)nc2c1,inhibition,[1],44%
CC(C)(O)c1ccccc1-c1ccc2[nH]c(/C=C/c3ccc(S(=O)(=O)C(F)(F)F)cc3)nc2c1,IC50,[2],19 nM
same,Activity,[3],inactive
CC(C)(C)c1ccc(CCCc2nc3cc(-c4ccccc4O)ccc3[nH]2)cc1,inhibition,[1],6%
CC(=O)c1ccccc1-c1ccc2[nH]c(/C=C/c3ccc(C(F)(F)F)cc3)nc2c1,Drug metabolism,[4],metabolite_detected
NS(=O)(=O)c1ccccc1-c1ccc2[nH]c(CCc3ccc(C(F)(F)F)cc3)nc2c1,Stability,[5],Unstable
same,Stability,[6],Unstable
Cc1ccc(-c2cc(C(F)(F)F)nn2-c2ccc(S(N)(=O)=O)cc2)cc1,Activity,[7],Active
CC(C)c1ccc(/C=C/c2nc3cc(-c4ccccc4NS(C)(=O)=O)ccc3[nH]2)cc1,IC50,[2],9.2 nM
CC(C)(C)c1ccc(/C=C/c2nc3cc(-c4cccc(C(N)=O)c4)ccc3[nH]2)cc1,inhibition,[1],12%
CC(=O)c1ccccc1-c1ccc2[nH]c(/C=C/c3ccc(C(C)(C)C)cc3)nc2c1,remaining at 10 min,[8],12%
same,IC50,[2],25 nM
same,remaining at 10 min,[9],43%
CS(=O)(=O)Nc1ccccc1-c1ccc2[nH]c(/C=C/c3ccc(C(F)(F)F)cc3)nc2c1,clearance,[10],13 mL/min/kg
same,remaining at 10 min,[8],85%
same,half-life,[11],4 h
same,Activity,[12],Dose-dependent effect
same,ED50,"[12]; Rattus norvegicus, Sprague-Dawley, po, 1 h",4.3 mg/kg
same,IC50,[2],10 nM
same,bioavailability,[13],65%
same,remaining at 10 min,[9],50%
NS(=O)(=O)c1ccccc1-c1ccc2[nH]c(/C=C/c3cccc(OC(F)(F)F)c3)nc2c1,Stability,[6],Unstable
NS(=O)(=O)c1ccccc1-c1ccc2[nH]c(/C=C/c3ccc(C(F)(F)F)cc3)nc2c1,Activity,[14],1757 ng/mL
same,ED50,[15],2.6 mg/kg
same,ED80,[15],10.3 mg/kg
same,Activity,[16],62788 ng/mL
NS(=O)(=O)c1ccccc1-c1ccc2[nH]c(/C=C/c3ccc(OC(F)(F)F)cc3)nc2c1,Stability,[6],Unstable
CC(C)(C)c1ccc(Cc2nc3cc(-c4ccccc4O)ccc3[nH]2)cc1,inhibition,[1],6%
CS(=O)(=O)Nc1ccccc1-c1ccc2[nH]c(/C=C/c3ccc(OCC(F)(F)C(F)(F)F)cc3)nc2c1,inhibition,[1],63%
CC(C)(O)c1ccccc1-c1ccc2[nH]c(CCc3ccc(C(F)(F)F)cc3)nc2c1,remaining at 10 min,[8],45%
same,IC50,[2],2.8 nM
same,remaining at 10 min,[9],5%
CC(C)(O)c1ccccc1-c1ccc2[nH]c(C#Cc3ccccc3)nc2c1,Stability,[5],Stable
same,IC50,[2],2.8 nM
same,bioavailability,[13],13%
same,Stability,[6],Stable
same,Activity,[17],41%
same,Activity,[18],71%
CC(C)(O)c1ccccc1-c1ccc2[nH]c(/C=C/c3cccc(C(F)(F)F)c3)nc2c1,Activity,[12],58%
same,IC50,[2],4.9 nM
CS(=O)(=O)Nc1ccccc1-c1ccc2[nH]c(/C=C/c3ccc(OC(F)(F)F)cc3)nc2c1,IC50,[2],17 nM
same,Stability,[6],Stable
same,Activity,[19],inactive
CC(C)(O)c1ccccc1-c1ccc2[nH]c(C#Cc3ccc(C(F)(F)F)cc3)nc2c1,Stability,[5],Stable
same,IC50,[2],4.5 nM
same,Stability,[6],Stable
CC(O)c1ccccc1-c1ccc2[nH]c(/C=C/c3ccc(C(F)(F)F)cc3)nc2c1 (stereo not given),remaining at 10 min,[8],97%
same,bioavailability,[13],39%
same,remaining at 10 min,[9],89%
same,Drug metabolism,[20],metabolite_detected
CC(C)(O)c1ccccc1-c1ccc2[nH]c(/C=C/c3ccc(Cl)cc3)nc2c1,Stability,[5],Stable
same,IC50,[2],5.7 nM
same,Activity,[3],inactive
same,Stability,[6],Stable
CC(C)(C)c1ccc(/C=C/c2nc3cc(-c4ccc(C(N)=O)cc4)ccc3[nH]2)cc1,inhibition,[1],10%
CC(C)(C)c1ccc(/C=C/c2nc3cc(-c4ccccc4C(N)=O)ccc3[nH]2)cc1,IC50,[2],40 nM
CS(=O)(=O)Nc1ccccc1-c1ccc2[nH]c(/C=C/c3cccc(C(F)(F)F)c3)nc2c1,inhibition,[1],48%
NS(=O)(=O)c1ccccc1-c1ccc2[nH]c(C#Cc3ccc(C(F)(F)F)cc3)nc2c1,IC50,[2],20 nM
CC(C)(C)c1ccc(/C=C/c2nc3cc(-c4ccccc4NS(C)(=O)=O)ccc3[nH]2)cc1,remaining at 10 min,[8],9%
same,remaining at 10 min,[9],29%
CC(=O)Nc1ccc(-c2ccc3[nH]c(/C=C/c4ccc(C(C)(C)C)cc4)nc3c2)cc1,inhibition,[1],10%
CC(C)(O)c1ccccc1-c1ccc2[nH]c(/C=C/c3ccc(OC(F)(F)F)cc3)nc2c1,Stability,[5],Stable
same,IC50,[2],5.9 nM
same,Activity,[3],inactive
same,Stability,[6],Stable
